Assay results collected from several papers.
Protocols differ between the studies behind these lines.
Target: Inhibitor of nuclear factor kappa-B kinase subunit epsilon (IKBKE, Homo sapiens, UniProt Q14164)
Read-out: enzyme activity
One construct used (Q14164 1-716): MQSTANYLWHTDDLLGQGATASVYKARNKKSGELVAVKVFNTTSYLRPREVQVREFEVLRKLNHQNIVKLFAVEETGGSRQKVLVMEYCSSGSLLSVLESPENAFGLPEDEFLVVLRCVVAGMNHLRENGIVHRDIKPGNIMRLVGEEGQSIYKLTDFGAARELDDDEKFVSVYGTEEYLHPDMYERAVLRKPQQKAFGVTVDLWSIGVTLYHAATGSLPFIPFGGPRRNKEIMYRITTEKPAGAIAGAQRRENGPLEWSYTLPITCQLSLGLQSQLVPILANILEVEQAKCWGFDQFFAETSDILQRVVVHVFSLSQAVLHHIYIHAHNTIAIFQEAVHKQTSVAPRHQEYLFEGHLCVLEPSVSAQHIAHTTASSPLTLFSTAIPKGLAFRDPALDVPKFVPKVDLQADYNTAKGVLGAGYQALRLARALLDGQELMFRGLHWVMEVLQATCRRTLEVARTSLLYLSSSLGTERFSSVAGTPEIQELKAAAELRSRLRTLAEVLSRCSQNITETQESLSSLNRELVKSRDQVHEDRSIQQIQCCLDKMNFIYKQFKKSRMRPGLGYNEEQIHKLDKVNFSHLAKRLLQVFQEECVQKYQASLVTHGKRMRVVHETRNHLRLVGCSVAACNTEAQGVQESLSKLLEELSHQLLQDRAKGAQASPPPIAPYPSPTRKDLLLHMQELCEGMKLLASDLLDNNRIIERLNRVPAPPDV

SMILES	assay	conditions	remaining activity
O=C1Nc2ccc(Cl)cc2C1=Cc1cc(Cl)c(O)c(Cl)c1		0.5 µM	94.7%
Nc1ncnc2occ(-c3ccc(NC(=O)Nc4cc(C(F)(F)F)ccc4F)cc3)c12	inhibitor	20 µM	12%
NS(=O)(=O)c1ccc(CNc2nc(Nc3cccc(NC(=O)N4CCCC4)c3)ncc2Br)cc1	inhibitor, radiometric	1 µM	35%
Cn1c(=O)n(-c2ccc(C(C)(C)C#N)cc2)c2c3cc(-c4cnc5ccccc5c4)ccc3ncc21	inhibitor	10 µM	86%
O=C1NC(=O)c2cc(Nc3ccc(F)cc3)c(Nc3ccc(F)cc3)cc21	inhibitor	0.5 µM	100%
Cc1sc(C(=O)NC2COC2)cc1-n1cc(NC(=O)Nc2c(F)cccc2Cl)cn1	inhibitor	10 µM	116%
O=C(NCCCNc1nc(Nc2cccc(NC(=O)N3CCCC3)c2)ncc1I)c1cccs1	inhibitor, radiometric	1 µM	2%
COc1cc(Nc2cnc(C#N)c(O[C@H](C)CN(C)C)n2)ncc1-c1cnn(C)c1	inhibitor, radiometric	1 µM	78%
CC(C)(C)c1nc2c(s1)c1nc(N)ncc1c1ccc(NS(=O)(=O)c3c(F)cccc3F)c(F)c12	inhibitor, radiometric	1 µM	90%
Cc1nn(CC(F)(F)F)cc1Nc1ncc(Br)c(NCCc2cnc[nH]2)n1	inhibitor, radiometric	1 µM	55%
O=C(Nc1cnn(-c2csc(C(=O)NC3COC3)c2)c1)Nc1c(F)cccc1Cl	inhibitor	5 µM	96.8%
Brc1cnc(Nc2cccc(CN3CCOCC3)c2)nc1NCCc1c[nH]cn1	inhibitor, radiometric	1 µM	36%
Cc1cnc(NC2CCOCC2)nc1-n1cnc(C(=O)NC(CN)c2cc(F)cc(Cl)c2)c1 (stereo not drawn)	inhibitor, radiometric	1 µM	64%
O=c1c2ccccc2[nH]c(=S)n1CCN1CCC(=C(c2ccc(F)cc2)c2ccc(F)cc2)CC1	inhibitor	0.5 µM	101%
c1cc(CN2CCOCC2)cc(Nc2ncc(C3CC3)c(NCCc3c[nH]cn3)n2)c1	inhibitor, radiometric	1 µM	55%
